Measurements published in ChEMBL document CHEMBL1142133 (2007).

How the values were obtained:
Type in all cases: functional
[1] = tested on: Cryptococcus neoformans; test: Antifungal activity against flucytosine-resistant Cryptococcus neoformans 99.1026 by checkerboard method
[2] = tested on: Cryptococcus neoformans; test: Antifungal activity against flucytosine-resistant Cryptococcus neoformans 98.1121 at 64 ug/ml after 72 hrs by time-kill method
Method in brief: (§1)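 Time-kill assay on flucytosine-resistant isolates. […] Viable counts were taken as log10 CFU per ml after 72 h of incubation.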

[3] = tested on: Cryptococcus neoformans; test: Antifungal activity against flucytosine-resistant Cryptococcus neoformans 550 by checkerboard method in presence of amphotericin B
[4] = tested on: Cryptococcus neoformans; test: Antifungal activity against flucytosine-resistant Cryptococcus neoformans 99.1026 by checkerboard method in presence of amphotericin B
[5] = tested on: Cryptococcus neoformans; test: Antifungal activity against flucytosine-resistant Cryptococcus neoformans 285 by Etest method in presence of amphotericin B
[6] = tested on: Cryptococcus neoformans; test: Antifungal activity against flucytosine-resistant Cryptococcus neoformans 98.0673 by checkerboard method
[7] = tested on: Cryptococcus neoformans; test: Antifungal activity against flucytosine-resistant Cryptococcus neoformans 98.1121 by Etest method in presence of amphotericin B
[8] = tested on: Cryptococcus neoformans; test: Antifungal activity against flucytosine-resistant Cryptococcus neoformans 98.0673 at 64 ug/ml after 72 hrs by time-kill method
Method in brief: (§2)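 Time-kill assay run as in the authors' earlier method. […] Read-out was log10 CFU/ml after 72 h incubation, compared with a drug-free control.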

[9] = tested on: Cryptococcus neoformans; test: Antifungal activity against flucytosine-resistant Cryptococcus neoformans 550 at 64 ug/ml after 72 hrs by time-kill method; method in brief: as §2
[10] = tested on: Cryptococcus neoformans; test: Antifungal activity against flucytosine-resistant Cryptococcus neoformans 276 by checkerboard method in presence of amphotericin B
[11] = tested on: Cryptococcus neoformans; test: Antifungal activity against flucytosine-resistant Cryptococcus neoformans 99.1026 by Etest method in presence of amphotericin B
[12] = tested on: Cryptococcus neoformans; test: Antifungal activity against flucytosine-resistant Cryptococcus neoformans 280 at 64 ug/ml after 72 hrs by time-kill method; method in brief: as §2
[13] = tested on: Cryptococcus neoformans; test: Antifungal activity against flucytosine-resistant Cryptococcus neoformans 98.0176 by checkerboard method in presence of amphotericin B
[14] = tested on: Cryptococcus neoformans; test: Antifungal activity against flucytosine-resistant Cryptococcus neoformans 99.1026 at 64 ug/ml after 72 hrs by time-kill method; method in brief: as §1
[15] = tested on: Cryptococcus neoformans; test: Antifungal activity against flucytosine-resistant Cryptococcus neoformans 280 by checkerboard method in presence of amphotericin B
[16] = tested on: Cryptococcus neoformans; test: Antifungal activity against flucytosine-resistant Cryptococcus neoformans 533 by checkerboard method in presence of amphotericin B
[17] = tested on: Cryptococcus neoformans; test: Antifungal activity against flucytosine-resistant Cryptococcus neoformans 98.0673 by Etest method in presence of amphotericin B
[18] = tested on: Cryptococcus neoformans; test: Antifungal activity against flucytosine-resistant Cryptococcus neoformans 550 by checkerboard method
[19] = tested on: Cryptococcus neoformans; test: Antifungal activity against flucytosine-resistant Cryptococcus neoformans 280 by Etest method in presence of amphotericin B
[20] = tested on: Cryptococcus neoformans; test: Antifungal activity against flucytosine-resistant Cryptococcus neoformans 280 by checkerboard method
[21] = tested on: Cryptococcus neoformans; test: Antifungal activity against flucytosine-resistant Cryptococcus neoformans 98.0176 by checkerboard method
[22] = tested on: Cryptococcus neoformans; test: Antifungal activity against flucytosine-resistant Cryptococcus neoformans 18476 at 64 ug/ml after 72 hrs by time-kill method; method in brief: as §2
[23] = tested on: Cryptococcus neoformans; test: Antifungal activity against flucytosine-resistant Cryptococcus neoformans 533 by Etest method in presence of amphotericin B
[24] = tested on: Cryptococcus neoformans; test: Antifungal activity against flucytosine-resistant Cryptococcus neoformans 98.0176 at 64 ug/ml after 72 hrs by time-kill method; method in brief: as §2
[25] = tested on: Cryptococcus neoformans; test: Antifungal activity against flucytosine-resistant Cryptococcus neoformans 98.1121 by checkerboard method
[26] = tested on: Cryptococcus neoformans; test: Antifungal activity against flucytosine-resistant Cryptococcus neoformans 98.1121 by checkerboard method in presence of amphotericin B
[27] = tested on: Cryptococcus neoformans; test: Antifungal activity against flucytosine-resistant Cryptococcus neoformans 98.0673 by checkerboard method in presence of amphotericin B
[28] = tested on: Cryptococcus neoformans; test: Antifungal activity against flucytosine-resistant Cryptococcus neoformans 550 by Etest method in presence of amphotericin B
[29] = tested on: Cryptococcus neoformans; test: Antifungal activity against flucytosine-resistant Cryptococcus neoformans 276 by Etest method in presence of amphotericin B
[30] = tested on: Cryptococcus neoformans; test: Antifungal activity against flucytosine-resistant Cryptococcus neoformans 98.0176 by Etest method in presence of amphotericin B
[31] = tested on: Cryptococcus neoformans; test: Antifungal activity against flucytosine-resistant Cryptococcus neoformans 18476 by Etest method in presence of amphotericin B
[32] = tested on: Cryptococcus neoformans; test: Antifungal activity against flucytosine-resistant Cryptococcus neoformans 18476 by checkerboard method
[33] = tested on: Cryptococcus neoformans; test: Antifungal activity against flucytosine-resistant Cryptococcus neoformans 18476 by checkerboard method in presence of amphotericin B
[34] = tested on: Cryptococcus neoformans; test: Antifungal activity against flucytosine-resistant Cryptococcus neoformans 276 by checkerboard method
[35] = tested on: Cryptococcus neoformans; test: Antifungal activity against flucytosine-resistant Cryptococcus neoformans 285 by checkerboard method
[36] = tested on: Cryptococcus neoformans; test: Antifungal activity against flucytosine-resistant Cryptococcus neoformans 276 at 64 ug/ml after 72 hrs by time-kill method; method in brief: as §2
[37] = tested on: Cryptococcus neoformans; test: Antifungal activity against flucytosine-resistant Cryptococcus neoformans 533 at 64 ug/ml after 72 hrs by time-kill method; method in brief: as §2
[38] = tested on: Cryptococcus neoformans; test: Antifungal activity against flucytosine-resistant Cryptococcus neoformans 533 by checkerboard method
[39] = tested on: Cryptococcus neoformans; test: Antifungal activity against flucytosine-resistant Cryptococcus neoformans 285 by checkerboard method in presence of amphotericin B

## Nc1nc(=O)[nH]cc1F [FLUCYTOSINE]
[1]
  MIC: 32 mg/L
[2]
  log10CFU/ml: 7.5
[3]
  MIC: 0.5 mg/L
[4]
  MIC: 1 mg/L
[5]
  MIC: > 32 mg/L
[6]
  MIC: 64 mg/L
[7]
  MIC: > 32 mg/L
[8]
  log10CFU/ml: 7.4
[9]
  log10CFU/ml: 7.2
[10]
  MIC: 4 mg/L
[11]
  MIC: > 32 mg/L
[12]
  log10CFU/ml: 7.4
[13]
  MIC: 0.5 mg/L
[14]
  log10CFU/ml: 7.1
[15]
  MIC: 0.5 mg/L
[16]
  MIC: 0.5 mg/L
[17]
  MIC: > 32 mg/L
[18]
  MIC: 128 mg/L
[19]
  MIC: > 32 mg/L
[20]
  MIC: 256 mg/L
[21]
  MIC: 64 mg/L
[22]
  log10CFU/ml: 7.5
[23]
  MIC: > 32 mg/L
[24]
  log10CFU/ml: 7.4
[25]
  MIC: 256 mg/L
[26]
  MIC: 0.25 mg/L
[27]
  MIC: 16 mg/L
[28]
  MIC: > 32 mg/L
[29]
  MIC: > 32 mg/L
[30]
  MIC: > 32 mg/L
[31]
  MIC: > 32 mg/L
[32]
  MIC: 256 mg/L
[33]
  MIC: 1 mg/L
[34]
  MIC: 256 mg/L
[35]
  MIC: 32 mg/L
[36]
  log10CFU/ml: 7.3
[37]
  log10CFU/ml: 7.5
[38]
  MIC: 256 mg/L
[39]
  MIC: 0.25 mg/L
